Results on one compound are retold here after PMC7931380 (ACS Omega, 2021).

The format of data set [1] is in vivo, human. A digest of the protocol:
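Eight healthy men (21–65 y) taking no medicines or vitamins, randomized 1:1, double-blind crossover. After a ≥10 h fast, seated subjects swallowed 500 mg test formulation or 500 mg control (150 mg AA + 350 mg starch) with 240 mL water. Heparinized blood sampled 0.25–24 h post dose, spun 3500 rpm, 4 °C, 10 min; plasma at −20 °C, AA by HPLC; mean ± SD.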

Data set [2] is described as follows: Particle size and ζ-potential by dynamic light scattering. The format is physicochemical. The following applies: 25 °C. In short, it runs like this: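 Test-compound-loaded fiber-reinforced phospholipid vesicles were diluted 10-fold in distilled water to avoid scattering artefacts. Size and ζ-potential were then measured by dynamic light scattering on a Zetasizer Nano ZS at 25 °C, with intensity read at a scattering angle of 90.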

Where [3] appears, read: male, human, plasma, po, 150 mg.
The mark [4] stands for this setting: plasma vitamin C, single oral dose 500 mg (150 mg AA), fasting, mean ± SD.

SMILES strings stand for the structures. Where two headings read alike, the source gives them in different places.

In data set [1] (setting [3]), `O=C1O[C@H]([C@@H](O)CO)C(O)=C1O` [AA, L-ascorbic acid] showed a Cmax of 12300 ± 3800 ng/mL, a half-life of 3.14 ± 2.01 h and a k el of 8.61e-05 s⁻¹. Moreover, in data set [1] (setting [4]), the “AUC0–t” value came out at 9.38 ± 4.91 mg·h/dL, the “AUC0–∞” value is reported as 9.66 ± 5.02 mg·h/dL and the Tmax was determined as 3.56 ± 0.62 h. Further, in data set [1] (single oral dose), the AUC was 9.66 mg/dL and the “AUC0–t” value amounted to 9.38 mg/dL. Further, in data set [2], the ζ-potential is −20 to 10 mV.

By Cmax is commonly meant the highest concentration seen after dosing. A word on the half-life: it is how long it takes for the measured level to halve. The low end stands for rapid decline, the high end for slow decline. Broadly, the Tmax is the time from dosing to the highest level.
